Experimental data from different studies.
Lines come from different studies, so protocols differ.
Target: Dual specificity mitogen-activated protein kinase kinase 4 (MAP2K4, Homo sapiens, UniProt P45985)
Residues used in one study (P45985 1-399): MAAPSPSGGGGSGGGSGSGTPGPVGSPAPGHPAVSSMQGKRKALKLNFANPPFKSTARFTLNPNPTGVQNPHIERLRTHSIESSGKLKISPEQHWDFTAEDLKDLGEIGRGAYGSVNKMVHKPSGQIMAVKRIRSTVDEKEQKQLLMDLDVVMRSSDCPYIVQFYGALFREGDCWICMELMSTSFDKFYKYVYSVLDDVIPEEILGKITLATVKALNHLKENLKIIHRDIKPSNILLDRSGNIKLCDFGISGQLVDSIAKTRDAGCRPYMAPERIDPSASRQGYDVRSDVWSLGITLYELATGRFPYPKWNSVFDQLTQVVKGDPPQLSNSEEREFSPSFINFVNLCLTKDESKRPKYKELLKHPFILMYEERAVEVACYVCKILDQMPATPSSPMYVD

With `CN(C)c1nccc(-c2cnc3ncccn23)n1` the remaining binding was 84% (binding; 1 µM).
The remaining binding of `CS(=O)(=O)NCC[C@H](NC(=O)c1cncc2c1cnn2-c1ccc(F)cc1)c1ccnc(S(C)(=O)=O)c1` is reported as 100% (cell-free assay; competition with immobilised ligand; 1 µM).
`COc1ccnn2ncc(-c3ccnc(N(C)C)n3)c12` has a remaining binding of 100% (binding; 1 µM).
`Cc1nc(C2CCN(C(=O)c3ccc(OC(F)(F)F)cc3N)CC2)c2ncc(N3CCN(C)CC3)cc2n1` gave a remaining binding of 100% (cell-free assay; competition with immobilised ligand; 1 µM).
With `CN(c1nccc(-c2cnn3ncccc23)n1)C1CC1` the remaining binding was 100% (binding; 1 µM).
`Nc1c(C(=O)NCc2ccc(C(=O)NCCCC3CCCCC3)cc2)cnn1-c1ccccc1` has a remaining binding of 100% (cell-free assay; competition with immobilised ligand; 0.1 µM).
`COc1cnc(Nc2cccc(S(N)(=O)=O)c2)nc1N1CCN(c2ccccc2)C(=O)C1` gave a remaining binding of 71% (binding; competition with immobilised ligand; 1 µM).
`CC(=O)N1CCC(c2ccc(C(=O)NC3=NCCN3)cc2C(F)(F)F)CC1` gave a remaining binding of 100% (cell-free assay; competition with immobilised ligand; 1 µM).
For `O=C(c1ccc(Nc2ncc(Cl)c(-c3ccc(Cl)s3)n2)cc1)N1CCC(N2CCCC2)CC1`, the remaining binding was 42% (binding; competition with immobilised ligand; 1 µM).
The remaining binding of `CN(C)c1ncc(F)c(-c2cnn3ncccc23)n1` is reported as 100% (binding; 1 µM).
`c1cncc(-c2cccc(Nc3nccc(NC4CCCCC4)n3)c2)c1` gave a remaining binding of 64% (binding; competition with immobilised ligand; 10 µM).
For `Cn1cc(Cl)c2c(Oc3c(F)cc(Nc4cc(Cl)nc(N)n4)cc3F)ccnc21`, the remaining binding was 80% (cell-free assay; competition with immobilised ligand; 0.1 µM).
For `C[C@@H]1CCN(c2nccc(-c3cnn4ncccc34)n2)C1`, the remaining binding was 69% (binding; 1 µM).
With `FC(F)(F)Oc1cccc(-c2cnc3ccc(-c4ccncc4)nn23)c1` the remaining binding was 69% (cell-free assay; competition with immobilised ligand; 5 µM).
`COc1ncc2cc3ccccc3nc2c1C#N` gave a remaining binding of 100% (cell-free assay; competition with immobilised ligand; 5 µM).
With `O=C(Nc1c[nH]nc1C(=O)NC1CCNCC1)c1cc(F)cc(F)c1` the remaining binding was 94% (binding; competition with immobilised ligand; 1 µM).
With `O=C(NCCCN1CCOCC1)c1ccc(Nc2ncc(Cl)c(-c3ccc(Cl)s3)n2)cc1` the remaining binding was 56% (binding; competition with immobilised ligand; 1 µM).
`C[C@@H](c1ccc(-n2cnc3c(N)ncnc32)cc1)N1CCc2nn(C)c(Cc3ccccc3)c2C1=O` gave a remaining binding of 57% (binding; competition with immobilised ligand; 0.1 µM).
For `O=C(c1ccc(Nc2ncc(Cl)c(-c3cc4ccccc4s3)n2)cc1)N1CCC(N2CCCC2)CC1`, the remaining binding was 69% (binding; competition with immobilised ligand; 1 µM).
The remaining binding of `COc1cc(-c2cn(C3CCc4ccccc4N(CC(F)(F)F)C3=O)nn2)ccc1-n1ccc(C)n1` (stereo not drawn) is reported as 100% (cell-free assay; competition with immobilised ligand; 1 µM).
The remaining binding of `N[C@@H]1CCN(c2nccc(-c3cnn4ncccc34)n2)C1` is reported as 99% (binding; 1 µM).
